Published values collected from several papers.
Each line is one published result; the experiments were not run side by side.
Target: Mitogen-activated protein kinase kinase kinase 11 (MAP3K11, Homo sapiens, UniProt Q16584)

Compound	test	conditions	endpoint	result
CN1CCc2cc(Nc3ncc(C4CC4)c(NCCCNC(=O)C4CCC4)n3)ccc2C1	enzyme activity, inhibitor, radiometric	1 µM	remaining activity	44%
N#CCCc1ccc2c(c1)-c1[nH]c3ccc([N+](=O)[O-])cc3c1CC(=O)N2	cell-free assay	0.5 µM	remaining signal	18.4%
CCOCCn1cc(C(=O)Nc2ccc(-n3nc(-c4cccnc4)cc3C(F)(F)F)cn2)ccc1=O	cell-free assay, competition with immobilised ligand	1 µM	remaining binding	100%
O=C(Nc1cnn(-c2csc(C(=O)NC3COC3)c2)c1)Nc1c(F)cccc1Cl	enzyme activity, inhibitor	5 µM	remaining activity	84.7%
O=C(NCCCNc1nc(Nc2cccc(NC(=O)N3CCCC3)c2)ncc1Br)C1CCC1	enzyme activity, inhibitor, radiometric	1 µM	remaining activity	-3%
CCC(=O)N[C@@H]1CC[C@H](C(=O)N(C)c2ccc(-c3nc4ccccc4o3)cc2)C1	cell-free assay, competition with immobilised ligand	1 µM	remaining binding	100%
Cc1nn(CC(F)(F)F)cc1Nc1ncc(Br)c(NCc2ccc(S(N)(=O)=O)cc2)n1	enzyme activity, inhibitor, radiometric	1 µM	remaining activity	82%
Nc1ncnc2occ(-c3ccc(NC(=O)Nc4cc(C(F)(F)F)ccc4F)cc3)c12	cell-free assay, inhibitor	20 µM	remaining signal	2.9%
COCCOc1nc(-c2ccc(Cl)nc2)nc2c1CN(C(=O)c1ncn3ccccc13)CC2	cell-free assay, competition with immobilised ligand	0.1 µM	remaining binding	100%
CNC(=O)c1cc(Oc2ccc(NC(=O)Nc3ccc(Cl)c(C(F)(F)F)c3)cc2)ccn1	cell-free assay	0.5 µM	remaining signal	98.3%
CN1CC(Oc2cnc(C#N)cc2-c2ccn3nc(NC(=O)C4CC4)cc3c2)C1	enzyme activity, inhibitor	1 µM	inhibition	5%
c1cc(CN2CCOCC2)cc(Nc2nccc(NCCc3cnc[nH]3)n2)c1	enzyme activity, inhibitor, radiometric	1 µM	remaining activity	82%
N#Cc1ccc(Nc2ccc3[nH]c(=O)[nH]c3c2)c(Cl)c1	cell-free assay, competition with immobilised ligand	1 µM	remaining binding	100%
Cc1ccc(NC(=O)c2ccc(CN3CCN(C)CC3)cc2)cc1Nc1nc(-c2cccnc2)cs1	cell-free assay	0.5 µM	remaining signal	101%
CN(C)c1ncnc(-c2ccc3nc(Nc4cc(CN5CCN(C(=O)CC(F)(F)F)CC5)ccn4)[nH]c3c2)c1Cl	cell-free assay, competition with immobilised ligand	1 µM	remaining binding	100%
Cc1nn(CC(F)(F)F)cc1Nc1ncc(Br)c(NCCc2cnc[nH]2)n1	enzyme activity, inhibitor, radiometric	1 µM	remaining activity	60%
Cc1c(C(=O)O)cc(-c2ccc(C3CCNCC3)cc2)c2ccc(-c3ccc(C(F)(F)F)cc3)cc12	binding, competition with immobilised ligand	1 µM	remaining binding	100%
C[C@H]1CCN(c2nccc(-c3cnn4ncccc34)n2)C1	binding	1 µM	remaining binding	93%
